In the library only some 2.9% were active in any assay of this set; here they are far more common.
Apaf1 inhib – inhibitors of human Apaf-1 apoptosome, primary screen, biochemical, DEVD-Rh110 fluorescence, uHTS. Apoptotic protease-activating factor 1 (Homo sapiens), O14727. reconstituted apoptosome caspase-3 activity. inhibition, % at 20 µM. 0.71% of 330,000 active. AID 489030, 2010; active = inhibition of at least 40% at 20 µM
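Material: biochemical Apaf-1 apoptosome reconstitution. Medium: Hepes buffer, pH 7.5. Also added: cytochrome c activation, bis-DEVD rhodamine 110 substrate. Timing: 30 min compound preincubation, 50 min activation, room temperature. Measured by: rhodamine 110 fluorescence at Ex 480/Em 540 nm.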
UBC13 polyUb – UBC13 polyubiquitin chain formation inhibitors, primary screen, biochemical, TR-FRET, uHTS | Ubiquitin-conjugating enzyme E2 N (Homo sapiens), P61088 | inhibition, % at 20 µM | 0.47% of 330,000 active | AID 485273, 2010; in the data active = inhibition above about 45%, passing the limit was not always enough
Target sequence (P61088 whole entry, looked up): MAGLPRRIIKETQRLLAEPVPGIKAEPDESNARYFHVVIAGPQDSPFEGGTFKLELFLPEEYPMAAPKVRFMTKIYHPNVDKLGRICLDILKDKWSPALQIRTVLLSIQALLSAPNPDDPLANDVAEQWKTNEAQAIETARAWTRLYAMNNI
MEKK3 PB1 HTS – modulators of MEKK3-MEK5 PB1 binding, primary screen, biochemical, wildtype MEKK3, multiplex bead flow cytometry, Alexa488-MEK5 | Mitogen-activated protein kinase kinase kinase 3 (Homo sapiens), Q99759 | bead-based flow cytometry, Alexa488-MEK5 binding to MEKK3; actives lie on both sides; 0 = blocked by unlabeled MEK5, 100 = vehicle | binding response (% of control), % at 10 µM | 1.4% of 290,000 active;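 active = binding response more than 3 SD above or below the average of its plate-row segment, actives on both sides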;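 also: Alexa488 bead fluorescence after subtracting the streptavidin-only scavenger bead signal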
MEKK2mut PB1 HTS – MEK5 binding signal on mutant MEKK2 PB1, primary screen, biochemical, multiplex bead flow cytometry, Alexa488-MEK5. AID 1530, 2009. Alexa488-MEK5 binding to MEKK2 mutant. percent response, % at 10 µM. 0.35% of 290,000 active; in the data active = percent response above about 24%, passing the limit was not always enough
MEKK2wt PB1 HTS – modulators of MEK5 binding to wildtype MEKK2, primary screen, biochemical, multiplex bead flow cytometry, Alexa488-MEK5. Alexa488-MEK5 binding to MEKK2 WT; actives lie on both sides. 1.1% of 290,000 active. binding response (% of control), % at 10 µM. AID 1531, 2009. Mitogen-activated protein kinase kinase kinase 2 (Homo sapiens), Q9Y2U5; in the data active = binding response below about 67% or above about 130%
Apaf-1 inh conf – Apaf-1 inhibitors, single-dose retest, confirmation, biochemical, fluorescence, DEVD-Rh110, 20 µM. shares compounds with Apaf1 inhib. reconstituted apoptosome, caspase-3 DEVD-Rh110 fluorescence. inhibition, % at 20 µM. 25% of 1,800 active. AID 504614, 2011;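 active = mean inhibition of at least 40% at 20 µM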
Rh110 interf inh – Rh110 fluorescence interference by putative Apaf-1 inhibitors, confirmation, artefact control for Apaf-1 inhibitor project, biochemical, 20 µM; quenched caspase reaction; shares compounds with Apaf1 inhib; activation (fluorescence interference), % at 20 µM; 1,800 tested, under 10 active;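 active = signal rise of 40% or more at 20 µM, treated as a fluorescence artifact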
Apaf1 inh interf – fluorescence interference of Apaf-1 inhibitor hits, dose response, artefact control for Apaf-1 inhibitor project; fluorescence interference counterscreen, Apaf-1 assay format; 460 tested, under 10 active; AID 588538, 2011; shares compounds with Apaf1 inhib; IC50, µM; call rule not given here
Hits are given with their value; 0 = inactive; - = no result given.

SMILES	Apaf1 inhib	UBC13 polyUb	MEKK3 PB1 HTS	MEKK2mut PB1 HTS	MEKK2wt PB1 HTS	Apaf-1 inh conf	Rh110 interf inh	others
Cc1cc(Oc2cc(NN3CCCCC3)c([N+](=O)[O-])cc2[N+](=O)[O-])ccc1[N+](=O)[O-]	0	0	0	0	0	-	-
c1ccc2c(c1)Sc1ccccc1N2CC1CN2CCC1CC2 (stereo unspecified)	0	0	0	0	0	-	-
O=C1C(=O)c2ccccc2-c2ccccc21	99	0	0	0	0	99	0	Apaf1 inh interf=0
COCCNC(=O)c1c(NC(=O)c2ccc(Br)o2)n(Cc2ccccc2)c2nc3ccccc3nc12	67	0	0	0	0	0	0
O=C1C(=O)c2cccc3cccc1c23	0	0	0	0	0	-	-
CC(C)CNC(=O)c1c(N)n(Cc2ccco2)c2nc3ccccc3nc12	45	0	0	0	0	0	0
CC(C)OC(=O)c1c(N)n(Cc2ccco2)c2nc3ccccc3nc12	0	0	0	0	0	-	-
O=C(/C=C/c1c[nH]c2ccccc12)c1c(O)n(CCc2ccccc2)c(=O)[nH]c1=O	0	0	0	0	0	-	-
N=C1c2ccccc2CN1NC(=O)c1ccc(Br)o1	0	0	0	0	0	-	-
COc1ccc(Cn2c(N)c(C(=O)NCc3ccco3)c3nc4ccccc4nc32)cc1OC	66	0	-	-	-	0	0
CCCNC(=O)c1c(N)n(Cc2ccc3c(c2)OCO3)c2nc3ccccc3nc12	83	0	0	0	0	0	0
COCCOC(=O)c1c(N)n(Cc2ccco2)c2nc3ccccc3nc12	0	0	0	0	0	-	-
CCCN1CCc2cccc3c2[C@H]1Cc1ccc(O)c(O)c1-3	53	0	0	0	0	0	0
CN1CC(C(=O)c2cccc(C(F)(F)F)c2)C(c2ccc(Cl)cc2)C1 (stereo unspecified)	0	0	0	0	0	-	-
O=C(CCc1nnc2ccc(NCc3ccccc3Cl)nn12)N1CCC2(CC1)OCCO2	0	0	0	0	0	-	-
O=c1cc(C2CCNCC2)[nH][nH]1	58	0	0	0	0	0	0
CCCCCn1c(NC(=O)c2ccco2)c(C(=O)OCC)c2nc3ccccc3nc21	92	0	0	0	0	49	0	Apaf1 inh interf=0
CC(C)CNC(=O)c1c(N)n(Cc2ccc3c(c2)OCO3)c2nc3ccccc3nc12	96	0	0	0	0	0	0
COC(=O)C1=C(c2cc3ccccc3o2)C[C@@H]2CC[C@H]1N2C(=O)NCCCOC(C)C	0	0	0	0	0	-	-
COC(=O)c1c(N)n(Cc2ccc(OC)cc2)c2nc3ccccc3nc12	0	0	0	0	0	-	-
O=c1c2ccccc2nc(-c2ccccc2)n1-c1cccc(O)c1	0	0	0	0	0	-	-
CC(C)CCNC(=O)c1c(N)n(Cc2ccc3c(c2)OCO3)c2nc3ccccc3nc12	90	0	0	0	0	0	0
COCCCNC(=O)c1c(NC(=O)c2ccco2)n(Cc2ccccc2)c2nc3ccccc3nc12	71	0	0	0	0	0	0	Apaf1 inh interf=0

High-throughput results from PubChem.
